Legend:
[1] = molecular target: human serotonin transporter (hSERT) (Homo sapiens, UniProt P31645); assay: Inhibition of APP+ uptake in hSERT-expressing HEK293 cells; assay type: cell-based; settings: inhibition of APP+ (5 μM) uptake
Summary of the method: (§1)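 Flp-In T-REx HEK293 lines stably carrying hDAT or hSERT, DsRED-transfected, doxycycline-induced (1μg/mL) for three days. Under perfusion in pH 7.3 HEPES-glucose buffer: 10 s buffer, 40 s compound, 30 s APP⁺ (3 μM hDAT; 5 μM hSERT) plus compound. Imaging at ex 460/em 535/50 nm. End-point fluorescence averaged over 30–60 cells per well, one concentration per well, normalised to compound-free wells (≥4 wells/concentration). Dose-response inhibition fit gives IC50.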

[2] = molecular target: human dopamine transporter (hDAT) (Homo sapiens, UniProt Q01959); assay: Inhibition of APP+ uptake in hDAT-expressing HEK293 cells; assay type: cell-based; settings: for DAT Selectivity: SERT IC50 value ÷ DAT IC50 value; for IC50: hDAT, inhibition of APP+ (3 μM) uptake
Summary of the method: as §1

DAT [3] = settings: cited from earlier work; for EC50: DAT releasing agent
DAT [4] = settings: binding at DAT; cited from earlier work

Chain of human serotonin transporter (hSERT) (P31645 whole entry, the tested form may be a part): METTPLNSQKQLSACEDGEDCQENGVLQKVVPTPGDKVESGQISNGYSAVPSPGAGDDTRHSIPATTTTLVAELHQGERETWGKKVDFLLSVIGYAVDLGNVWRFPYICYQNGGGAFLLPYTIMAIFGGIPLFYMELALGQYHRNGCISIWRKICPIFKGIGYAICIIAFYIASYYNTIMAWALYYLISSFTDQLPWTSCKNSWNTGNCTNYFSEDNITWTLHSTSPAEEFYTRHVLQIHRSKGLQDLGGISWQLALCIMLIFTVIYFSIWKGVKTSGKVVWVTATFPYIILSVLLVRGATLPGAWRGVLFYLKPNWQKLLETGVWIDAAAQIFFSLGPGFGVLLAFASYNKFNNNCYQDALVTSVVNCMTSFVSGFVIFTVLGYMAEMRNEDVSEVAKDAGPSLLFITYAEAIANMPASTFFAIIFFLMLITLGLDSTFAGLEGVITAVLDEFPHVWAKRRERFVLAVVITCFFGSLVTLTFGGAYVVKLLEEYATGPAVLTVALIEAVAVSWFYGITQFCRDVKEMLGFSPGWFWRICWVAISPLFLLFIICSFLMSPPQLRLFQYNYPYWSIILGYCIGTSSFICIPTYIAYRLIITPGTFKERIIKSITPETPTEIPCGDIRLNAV
Chain of human dopamine transporter (hDAT) (Q01959 whole entry): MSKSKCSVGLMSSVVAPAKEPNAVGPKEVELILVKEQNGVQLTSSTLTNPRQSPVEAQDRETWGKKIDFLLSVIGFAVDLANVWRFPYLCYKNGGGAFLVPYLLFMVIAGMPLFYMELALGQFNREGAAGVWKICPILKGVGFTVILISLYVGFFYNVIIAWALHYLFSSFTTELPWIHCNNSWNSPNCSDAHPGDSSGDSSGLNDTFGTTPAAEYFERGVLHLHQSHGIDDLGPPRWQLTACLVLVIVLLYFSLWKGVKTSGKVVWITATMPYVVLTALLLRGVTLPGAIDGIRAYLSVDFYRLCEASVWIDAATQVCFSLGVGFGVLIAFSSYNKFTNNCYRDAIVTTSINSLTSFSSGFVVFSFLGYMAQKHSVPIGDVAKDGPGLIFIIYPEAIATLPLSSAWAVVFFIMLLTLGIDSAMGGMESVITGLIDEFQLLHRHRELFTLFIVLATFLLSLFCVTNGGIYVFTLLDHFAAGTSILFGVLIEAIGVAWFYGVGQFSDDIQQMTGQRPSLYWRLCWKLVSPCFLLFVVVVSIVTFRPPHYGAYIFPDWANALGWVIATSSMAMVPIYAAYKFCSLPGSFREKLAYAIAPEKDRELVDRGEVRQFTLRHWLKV

Compound | IC50 [1] [nM] | DAT Selectivity [2] [fold] | IC50 [2] [nM] | other results
CCCCC(C(=O)c1ccc(Br)cc1)N1CCCC1.Cl (stereo not drawn) [4-Br α-PHP (8), 1-(4-Bromophenyl)-2-(pyrrolidin-1-yl)hexanone Hydrochloride] | 3610 | 28 | 127 | 
CNC(C)C(=O)c1ccc(C(F)(F)F)cc1 (centres unmarked) [4-CF3 10, 4-CF3 methcathinone] |  |  |  | EC50 (DAT [3]): 2710 nM
CCCC(C(=O)c1ccc(C(F)(F)F)cc1)N1CCCC1 (centres unmarked) [4-CF3 analogue of 2] |  |  |  | fold lower affinity at DAT than 2 (DAT [4]): > 300 fold
CCCCC(C(=O)c1ccc(C(F)(F)F)cc1)N1CCCC1.Cl (stereo not drawn) [4-CF3 α-PHP (9), 1-(4-Trifluoromethylphenyl)-2-pyrrolidin-1-yl)hexanone Hydrochloride] | 5790 |  | 7500 | 
CCCCC(C(=O)c1ccc(C(F)(F)F)cc1)N1CCCC1.Cl (stereo not drawn) [4-CF3 α-PHP (9)] |  | 0.8 |  | 
CCCCC(C(=O)c1ccc(CC)cc1)N1CCCC1.Cl (stereo not drawn) [4-CH2CH3 α-PHP (6), 1-(4-Ethylphenyl)-2-(pyrrolidin-1-yl)hexanone Hydrochloride] | 9830 | 40 | 247 | 
CCCCC(C(=O)c1ccc(C)cc1)N1CCCC1.Cl (stereo not drawn) [4-CH3 α-PHP (4), 1-(4-Methylphenyl)-2-pyrrolidin-1-yl)hexanone Hydrochloride] | 10200 |  | 124 | 
CCCCC(C(=O)c1ccc(C)cc1)N1CCCC1.Cl (stereo not drawn) [4-CH3 α-PHP (4)] |  | 83 |  | 
CCCCC(C(=O)c1ccc(Cl)cc1)N1CCCC1.Cl (stereo not drawn) [4-Cl α-PHP (7), 1-(4-Chlorophenyl)-2-(pyrrolidin-1-yl)hexanone Hydrochloride] | 10100 | 55 | 184 | 
CNC(C)C(=O)c1ccc(OC)cc1 (centres unmarked) [4-OCH3 10] |  |  |  | fold lower potency as a releasing agent than its parent, 10 (DAT [3]; DAT release): 40 fold; SERT versus DAT selectivity (DAT [3]; releasing agent): 4 fold
CCCCC(C(=O)c1ccc(OC)cc1)N1CCCC1.Cl (stereo not drawn) [4-OCH3 α-PHP (5), 1-(4-Methoxyphenyl)-2-(pyrrolidin-1-yl)hexanone Hydrochloride] | 15200 | 200 | 75 | 
CNC(C)C(=O)c1ccccc1 (centres unmarked) [Compound 10, methcathinone] |  |  |  | EC50 (DAT [3]): 13.5 nM
CCCCC(C(=O)c1ccccc1)N1CCCC1 (stereo not drawn) [α-PHP (1), 1-phenyl-2-(pyrrolidin-1-yl)hexanone] | > 30000 | >300 | 97 | 
